{
  "source": "ChEMBL document CHEMBL1122967",
  "about": "(J Med Chem, 1985)",
  "assay_type_in_all_cases": "ADME, organism-based",
  "details_in_all_cases": "in vivo",
  "key": {"Rattus norvegicus [1]": {"system": "Rattus norvegicus", "assay": "Distribution of [125I]-AC in heart after intravenous administration in rat after 2hours, expressed as percent dose/gram", "summary_of_the_method": "(§1)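 Rats received the radioiodinated ligand intravenously and were killed with ether at 1 h or 2 h (six per time point). Organs and brain regions (striatum, cerebellum, thalamus, rest of brain) were sampled and counted. Uptake was calculated as percent injected dose per gram tissue, reported ± SD. The striatum/cerebellum ratio was taken from the regional uptake values.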"}, "Rattus norvegicus [2]": {"system": "Rattus norvegicus", "assay": "Distribution of [125I]AC in rest of the brain after intravenous administration in rat after 1hour, expressed as percent dose/gram", "summary_of_the_method": "as §1"}, "Rattus norvegicus [3]": {"species_on_record": "Rattus norvegicus", "assay": "Ratio of striatum/cerebellum distribution in rat after 1 hr", "summary_of_the_method": "as §1"}, "Rattus norvegicus [4]": {"system": "Rattus norvegicus", "assay": "Distribution of [125I]AC in blood after intravenous administration in rat after 1hour, expressed as percent dose/gram", "summary_of_the_method": "as §1"}, "Rattus norvegicus [5]": {"system": "Rattus norvegicus", "assay": "Distribution of [125I]AC in striatum after intravenous administration in rat after 2hours, expressed as percent dose/gram", "summary_of_the_method": "as §1"}, "Rattus norvegicus [6]": {"system": "Rattus norvegicus", "assay": "Distribution of [125I]AC in cerebellum after intravenous administration in rat after 1hour, expressed as percent dose/gram", "summary_of_the_method": "as §1"}, "Rattus norvegicus [7]": {"system": "Rattus norvegicus", "assay": "Distribution of [125I]AC in rest of the brain after intravenous administration in rat after 2hours, expressed as percent dose/gram", "summary_of_the_method": "as §1"}, "Rattus norvegicus [8]": {"system": "Rattus norvegicus", "assay": "Distribution of [125I]-AC in cerebellum after intravenous administration in rat after 2hours, expressed as percent dose/gram", "summary_of_the_method": "as §1"}, "Rattus norvegicus [9]": {"system": "Rattus norvegicus", "assay": "Distribution of [125I]AC in striatum after intravenous administration in rat after 1hour, expressed as percent dose/gram", "summary_of_the_method": "as §1"}, "Rattus norvegicus [10]": {"system": "Rattus norvegicus", "assay": "Distribution of [125I]-AC in thalamus after intravenous administration in rat after 1hour, expressed as percent dose/gram", "summary_of_the_method": "as §1"}, "Rattus norvegicus [11]": {"system": "Rattus norvegicus", "assay": "Distribution of [125I]AC in thalamus after intravenous administration in rat after 2hours, expressed as percent dose/gram", "summary_of_the_method": "as §1"}, "Rattus norvegicus [12]": {"species_on_record": "Rattus norvegicus", "assay": "Ratio of striatum/cerebellum distribution in rat after 2 hr", "summary_of_the_method": "as §1"}, "Rattus norvegicus [13]": {"system": "Rattus norvegicus", "assay": "Distribution of [125I]AC in heart after intravenous administration in rat after 1hour, expressed as percent dose/gram", "summary_of_the_method": "as §1"}, "Rattus norvegicus [14]": {"system": "Rattus norvegicus", "assay": "Distribution of [125I]-AC in blood after intravenous administration in rat after 2hours, expressed as percent dose/gram", "summary_of_the_method": "as §1"}, "Rattus norvegicus [15]": {"system": "Rattus norvegicus", "assay": "Distribution of [125I]iodoclebopride in striatum after intravenous administration in rat after 2hours, expressed as percent dose/gram", "summary_of_the_method": "as §1"}, "Rattus norvegicus [16]": {"system": "Rattus norvegicus", "assay": "Distribution of [125I]iodoclebopride in striatum after intravenous administration in rat after 1hour, expressed as percent dose/gram", "summary_of_the_method": "as §1"}, "Rattus norvegicus [17]": {"system": "Rattus norvegicus", "assay": "Distribution of [125I]iodoclebopride in blood after intravenous administration in rat after 2hours, expressed as percent dose/gram", "summary_of_the_method": "as §1"}, "Rattus norvegicus [18]": {"system": "Rattus norvegicus", "assay": "Distribution of [125I]iodoclebopride in heart after intravenous administration in rat after 2hours, expressed as percent dose/gram", "summary_of_the_method": "as §1"}, "Rattus norvegicus [19]": {"system": "Rattus norvegicus", "assay": "Distribution of [125I]Iodoclebopride in rest of the brain after intravenous administration in rat after 2hours, expressed as percent dose/gram", "summary_of_the_method": "as §1"}, "Rattus norvegicus [20]": {"system": "Rattus norvegicus", "assay": "Distribution of [125I]iodoclebopride in cerebellum after intravenous administration in rat after 1hour, expressed as percent dose/gram", "summary_of_the_method": "as §1"}, "Rattus norvegicus [21]": {"system": "Rattus norvegicus", "assay": "Distribution of [125I]iodoclebopride in thalamus after intravenous administration in rat after 2hours, expressed as percent dose/gram", "summary_of_the_method": "as §1"}, "Rattus norvegicus [22]": {"system": "Rattus norvegicus", "assay": "Distribution of [125I]iodoclebopride in thalamus after intravenous administration in rat after 1hour, expressed as percent dose/gram", "summary_of_the_method": "as §1"}, "Rattus norvegicus [23]": {"system": "Rattus norvegicus", "assay": "Distribution of [125I]Iodoclebopride in rest of the brain after intravenous administration in rat after 1hour, expressed as percent dose/gram", "summary_of_the_method": "as §1"}, "Rattus norvegicus [24]": {"system": "Rattus norvegicus", "assay": "Distribution of [125I]iodoclebopride in cerebellum after intravenous administration in rat after 2hours, expressed as percent dose/gram", "summary_of_the_method": "as §1"}, "Rattus norvegicus [25]": {"system": "Rattus norvegicus", "assay": "Distribution of [125I]iodoclebopride in heart after intravenous administration in rat after 1hour, expressed as percent dose/gram", "summary_of_the_method": "as §1"}, "Rattus norvegicus [26]": {"system": "Rattus norvegicus", "assay": "Distribution of [125I]iodoclebopride in blood after intravenous administration in rat after 1hour, expressed as percent dose/gram", "summary_of_the_method": "as §1"}},
  "data": [
    {"smiles": "COc1cc(N)c(I)cc1C(=O)NC1CCN(Cc2ccccc2)CC1", "values": [
      {"measurement": "Tissue distribution", "setting": "Rattus norvegicus [1]", "result": 0.3, "unit": "%"},
      {"measurement": "Tissue distribution", "setting": "Rattus norvegicus [2]", "result": 0.18, "unit": "%"},
      {"measurement": "Ratio", "setting": "Rattus norvegicus [3]", "result": 1.92},
      {"measurement": "Tissue distribution", "setting": "Rattus norvegicus [4]", "result": 0.33, "unit": "%"},
      {"measurement": "Tissue distribution", "setting": "Rattus norvegicus [5]", "result": 0.38, "unit": "%"},
      {"measurement": "Tissue distribution", "setting": "Rattus norvegicus [6]", "result": 0.26, "unit": "%"},
      {"measurement": "Tissue distribution", "setting": "Rattus norvegicus [7]", "result": 0.16, "unit": "%"},
      {"measurement": "Tissue distribution", "setting": "Rattus norvegicus [8]", "result": 0.23, "unit": "%"},
      {"measurement": "Tissue distribution", "setting": "Rattus norvegicus [9]", "result": 0.5, "unit": "%"},
      {"measurement": "Tissue distribution", "setting": "Rattus norvegicus [10]", "result": 0.27, "unit": "%"},
      {"measurement": "Tissue distribution", "setting": "Rattus norvegicus [11]", "result": 0.22, "unit": "%"},
      {"measurement": "Ratio", "setting": "Rattus norvegicus [12]", "result": 1.65},
      {"measurement": "Tissue distribution", "setting": "Rattus norvegicus [13]", "result": 0.35, "unit": "%"},
      {"measurement": "Tissue distribution", "setting": "Rattus norvegicus [14]", "result": 0.29, "unit": "%"}
    ]},
    {"smiles": "COc1cc(N=[N+]=[N-])c(I)cc1C(=O)NC1CCN(Cc2ccccc2)CC1", "note": "[IODOAZIDOCLEBOPRIDE]", "values": [
      {"measurement": "Ratio", "setting": "Rattus norvegicus [3]", "result": 2.23},
      {"measurement": "Tissue distribution", "setting": "Rattus norvegicus [15]", "result": 2.52, "unit": "%"},
      {"measurement": "Tissue distribution", "setting": "Rattus norvegicus [16]", "result": 2.52, "unit": "%"},
      {"measurement": "Tissue distribution", "setting": "Rattus norvegicus [17]", "result": 0.34, "unit": "%"},
      {"measurement": "Tissue distribution", "setting": "Rattus norvegicus [18]", "result": 1.34, "unit": "%"},
      {"measurement": "Tissue distribution", "setting": "Rattus norvegicus [19]", "result": 0.73, "unit": "%"},
      {"measurement": "Tissue distribution", "setting": "Rattus norvegicus [20]", "result": 1.13, "unit": "%"},
      {"measurement": "Tissue distribution", "setting": "Rattus norvegicus [21]", "result": 1.12, "unit": "%"},
      {"measurement": "Tissue distribution", "setting": "Rattus norvegicus [22]", "result": 1.25, "unit": "%"},
      {"measurement": "Tissue distribution", "setting": "Rattus norvegicus [23]", "result": 0.78, "unit": "%"},
      {"measurement": "Tissue distribution", "setting": "Rattus norvegicus [24]", "result": 1.06, "unit": "%"},
      {"measurement": "Ratio", "setting": "Rattus norvegicus [12]", "result": 2.37},
      {"measurement": "Tissue distribution", "setting": "Rattus norvegicus [25]", "result": 1.61, "unit": "%"},
      {"measurement": "Tissue distribution", "setting": "Rattus norvegicus [26]", "result": 0.32, "unit": "%"}
    ]}
  ]
}
